We go through two compounds from ChEMBL document CHEMBL4725476, “Fluorescent Probes for Ecto-5'-nucleotidase (CD73)” (ACS Med Chem Lett, 2020).

In data set [1] the target is T1, 5'-nucleotidase (Homo sapiens, UniProt P21589). As to the kind of experiment: Inhibition of recombinant human C-terminal His-tagged CD73 (27 to 549 residues) expressed in Sf9 cells using [2,8-3H]-AMP as substrate incubated for 25 mins by scintillation counting method. Summed up:
(§1)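 Radiometric CD73 assay using [3H]AMP substrate. Enzyme sources: human and rat recombinant soluble CD73 from Sf9 insect cells, or membrane preparations of MDA-MB-231 cells with native CD73. After incubation, unreacted [3H]AMP precipitated with lanthanum chloride and removed by filtration. [3H]adenosine in filtrate quantified by liquid scintillation counting. Full concentration-inhibition curves; Ki from IC50 via Cheng–Prusoff. Means ± SEM of 3 separate experiments.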

The target of data set [2] is T2, 5'-nucleotidase (Mus musculus) (UniProt Q61503).
T2 sequence (whole entry): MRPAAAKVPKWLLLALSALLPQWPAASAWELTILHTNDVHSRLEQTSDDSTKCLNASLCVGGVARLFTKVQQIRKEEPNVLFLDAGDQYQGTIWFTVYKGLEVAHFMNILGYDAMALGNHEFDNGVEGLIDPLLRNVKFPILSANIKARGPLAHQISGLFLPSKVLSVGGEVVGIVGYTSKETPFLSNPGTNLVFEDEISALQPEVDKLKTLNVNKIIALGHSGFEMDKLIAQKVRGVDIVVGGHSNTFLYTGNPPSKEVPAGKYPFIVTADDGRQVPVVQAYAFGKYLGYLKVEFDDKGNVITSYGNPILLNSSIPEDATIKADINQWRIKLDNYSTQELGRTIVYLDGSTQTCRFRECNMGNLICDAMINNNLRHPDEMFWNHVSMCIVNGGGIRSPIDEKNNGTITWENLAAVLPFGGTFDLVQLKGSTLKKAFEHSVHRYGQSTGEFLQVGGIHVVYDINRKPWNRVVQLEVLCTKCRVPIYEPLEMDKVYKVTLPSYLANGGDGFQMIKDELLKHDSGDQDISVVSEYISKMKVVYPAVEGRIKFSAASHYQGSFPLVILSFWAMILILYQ
The data set is described as follows: Inhibition of CD73 in C57BL/6 mouse retina incubated for 1 hr by microscopic analysis. It is filed as tissue-based. The method, boiled down:
(§2)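 Eyeballs enucleated from wild-type and CD73 knockout mice (targeted gene disruption). Free-floating vibratome-cut eye sections costained with rabbit anti-rat CD73 and chicken anti-vimentin antibodies. Then incubated with fluorochrome-conjugated second-stage antibodies together with fluorescein-labeled inhibitor. Nuclei counterstained with DAPI; read by immunofluorescence microscopy.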

The subject of another data set is MDA-MB-231. As to the kind of experiment: Cytotoxicity against human MDA-MB-231 cells assessed as reduction in cell growth at 10000 nM incubated for 24 hrs by FACS analysis. Type of data set: cell-based. The following applies: mda-mb-231, 24 h, 10 µM. In general terms: A flow cytometer gives signals particle by particle.
Another data set deals with Retina. The data set is described as follows: Effect on C57BL/6 mouse retina with CD73-/- deficient incubated for 1 hr by microscopic analysis. It is filed as ADME, tissue-based. Summed up: as §2
The next data set relates to A549. As to the kind of experiment: Cytotoxicity against human A549 cells assessed as reduction in cell growth at 1000 nM incubated for 48 hrs by CCK8 assay. It is filed as cell-based. The following applies: a549, 48 h, 1 µM. (Tetrazolium dyes change colour on reduction, which living cells bring about.)
The target in data set [3] is T1, 5'-nucleotidase. As to the kind of experiment: Inhibition of CD73 in human MDA-MB-231 cells incubated for 30 mins by anti-CD73 antibody and alexa flour 633 staining based confocal microscopy analysis. It is filed as cell-based. Summed up:
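MDA-MB-231 cells grown on cover slips were stained with rabbit anti-human CD73 antibody (h5NT-1L), then incubated with Alexa Fluor 633 goat anti-rabbit IgG secondary together with the fluorescein-labelled CD73 inhibitor. Nuclei were counterstained with DAPI. Cell-surface CD73 and probe binding were imaged by confocal microscopy.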

The target in data set [4] is T3, Ectonucleoside triphosphate diphosphohydrolase 3 (Homo sapiens) (UniProt O75355).
T3 sequence (whole entry): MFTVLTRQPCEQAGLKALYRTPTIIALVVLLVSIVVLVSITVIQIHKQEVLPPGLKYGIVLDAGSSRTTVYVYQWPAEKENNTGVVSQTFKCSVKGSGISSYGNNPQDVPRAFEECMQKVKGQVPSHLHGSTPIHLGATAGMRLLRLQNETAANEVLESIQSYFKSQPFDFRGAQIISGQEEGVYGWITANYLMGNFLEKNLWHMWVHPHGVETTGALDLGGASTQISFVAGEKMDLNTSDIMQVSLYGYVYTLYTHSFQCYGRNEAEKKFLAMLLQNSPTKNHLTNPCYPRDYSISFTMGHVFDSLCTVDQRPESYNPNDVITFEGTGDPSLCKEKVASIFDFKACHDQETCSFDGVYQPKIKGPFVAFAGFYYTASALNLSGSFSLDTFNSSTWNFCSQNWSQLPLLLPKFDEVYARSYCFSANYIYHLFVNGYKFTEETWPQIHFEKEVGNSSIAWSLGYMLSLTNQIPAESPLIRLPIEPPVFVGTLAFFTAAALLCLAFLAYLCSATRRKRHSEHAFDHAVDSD
The data set is described as follows: Inhibition of human NTPDase 3 expressed in […] cells using ATP as substrate at 50 uM incubated for 5 mins followed by substrate addition and measured after 30 mins by capillary electrophoresis method. Type of data set: cell-based.

Data set [5] has as its target T4, Ectonucleoside triphosphate diphosphohydrolase 1 (Homo sapiens) (UniProt P49961).
T4 sequence (whole entry): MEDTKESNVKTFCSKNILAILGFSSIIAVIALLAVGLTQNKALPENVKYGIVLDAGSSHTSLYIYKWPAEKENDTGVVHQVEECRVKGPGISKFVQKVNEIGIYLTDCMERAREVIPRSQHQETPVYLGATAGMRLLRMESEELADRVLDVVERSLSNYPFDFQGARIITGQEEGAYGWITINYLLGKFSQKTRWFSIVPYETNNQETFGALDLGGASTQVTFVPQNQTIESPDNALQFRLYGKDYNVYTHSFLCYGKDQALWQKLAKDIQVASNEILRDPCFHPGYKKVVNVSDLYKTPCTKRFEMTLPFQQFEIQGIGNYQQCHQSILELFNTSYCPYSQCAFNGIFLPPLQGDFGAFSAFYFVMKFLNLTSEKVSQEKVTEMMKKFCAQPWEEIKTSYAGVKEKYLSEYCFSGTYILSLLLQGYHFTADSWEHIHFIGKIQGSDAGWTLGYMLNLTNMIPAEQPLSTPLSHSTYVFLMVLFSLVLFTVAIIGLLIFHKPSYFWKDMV
As to the kind of experiment: Inhibition of human NTPDase 1 expressed in […] cells using ATP as substrate at 50 uM incubated for 5 mins followed by substrate addition and measured after 30 mins by capillary electrophoresis method. It is filed as cell-based.

In data set [6] the target is P2Y purinoceptor 12 (Homo sapiens) (UniProt Q9H244). The data set is described as follows: Effect on human P2Y12 expressed in […] cells assessed as beta arrestin recruitment at 10 uM by beta-arrestin assay. Type of data set: functional, cell-based. To be noted: CHO-K1.
Data set [7] has as its target T1, 5'-nucleotidase. The data set is described as follows: Inhibition of CD73 in human MDA-MB-231 cells using [2,8-3H]-AMP as substrate incubated for 25 mins by scintillation counting method. It is filed as cell-based. The method, boiled down:
as §1

Data set [8] can be described thus: Metabolic stability in human liver microsomes assessed as half life measured for 60 mins. Type of data set: ADME, Microsome. The method, boiled down:
(§3)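 Stability of the probe tested by incubation with human liver microsomes. Intrinsic clearance expressed per mg microsomal protein; half-life derived from the clearance.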

A short description of data set [9]: Selectivity index, ratio of Ki for rat C-terminal His-tagged CD73 expressed in Sf9 cells to Ki for recombinant human C-terminal His-tagged CD73 (27 to 549 residues) expressed in Sf9 cells. Summed up:
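Ki values were measured in a radiometric assay with [3H]AMP substrate against rat and human recombinant soluble CD73 expressed in Sf9 insect cells. Residual [3H]AMP was precipitated with lanthanum chloride and removed by filtration, and [3H]adenosine was quantified by liquid scintillation counting. Ki came from full-curve IC50 via Cheng–Prusoff, 3 separate experiments. The ratio is rat Ki over human Ki.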

The nature of data set [10]: Metabolic stability in human liver microsomes assessed as intrinsic clearance measured for 60 mins. Type of data set: ADME, Microsome. To be noted: read-out: CLH. The method, boiled down: as §3
A general note: Liver microsomes are vesicles of endoplasmic reticulum, rich in cytochrome P450 enzymes.

For data set [11], the target named is T5, Ectonucleoside triphosphate diphosphohydrolase 2 (Homo sapiens) (UniProt Q9Y5L3).
T5 sequence (whole entry): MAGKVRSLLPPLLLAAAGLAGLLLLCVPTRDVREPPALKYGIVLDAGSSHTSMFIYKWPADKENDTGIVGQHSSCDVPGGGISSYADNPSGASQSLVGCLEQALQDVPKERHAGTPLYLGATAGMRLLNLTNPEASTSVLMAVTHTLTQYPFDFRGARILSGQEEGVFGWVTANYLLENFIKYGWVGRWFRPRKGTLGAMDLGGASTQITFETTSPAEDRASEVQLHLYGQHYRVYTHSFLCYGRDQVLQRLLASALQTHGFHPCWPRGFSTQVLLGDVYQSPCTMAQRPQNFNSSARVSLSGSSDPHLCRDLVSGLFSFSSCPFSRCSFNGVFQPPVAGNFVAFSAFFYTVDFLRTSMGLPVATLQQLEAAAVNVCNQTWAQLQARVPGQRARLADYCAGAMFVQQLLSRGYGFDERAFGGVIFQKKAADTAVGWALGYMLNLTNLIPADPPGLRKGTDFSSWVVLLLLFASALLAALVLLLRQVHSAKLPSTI
The data set is described as follows: Inhibition of human NTPDase 2 expressed in […] cells using ATP as substrate at 50 uM incubated for 5 mins followed by substrate addition and measured after 30 mins by capillary electrophoresis method. It is filed as cell-based.

The target of data set [12] is T6, 5'-nucleotidase (Rattus norvegicus, UniProt P21588).
T6 sequence (P21588 whole entry): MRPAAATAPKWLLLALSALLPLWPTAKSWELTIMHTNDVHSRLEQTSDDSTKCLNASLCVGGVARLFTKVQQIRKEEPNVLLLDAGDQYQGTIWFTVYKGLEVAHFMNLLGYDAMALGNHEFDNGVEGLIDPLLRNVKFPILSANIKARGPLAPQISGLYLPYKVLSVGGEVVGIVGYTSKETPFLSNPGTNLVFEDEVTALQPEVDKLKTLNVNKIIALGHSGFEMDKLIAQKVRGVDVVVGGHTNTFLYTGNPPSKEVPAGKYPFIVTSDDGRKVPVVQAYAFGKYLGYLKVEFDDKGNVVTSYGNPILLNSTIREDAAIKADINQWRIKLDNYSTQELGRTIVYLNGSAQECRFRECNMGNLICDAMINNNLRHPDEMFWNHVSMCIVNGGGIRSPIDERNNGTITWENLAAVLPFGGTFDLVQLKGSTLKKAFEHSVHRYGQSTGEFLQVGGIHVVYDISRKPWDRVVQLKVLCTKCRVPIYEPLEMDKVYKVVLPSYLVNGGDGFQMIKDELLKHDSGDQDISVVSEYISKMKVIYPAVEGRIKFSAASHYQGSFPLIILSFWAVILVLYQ
The data set is described as follows: Inhibition of recombinant rat CD73 expressed in Sf9 cells using [2,8-3H]-AMP as substrate incubated for 25 mins by scintillation counting method. The method, boiled down:
as §1

Data set [13] has as its target T7, Ectonucleoside triphosphate diphosphohydrolase 8 (Homo sapiens) (UniProt Q5MY95).
T7 sequence (whole entry): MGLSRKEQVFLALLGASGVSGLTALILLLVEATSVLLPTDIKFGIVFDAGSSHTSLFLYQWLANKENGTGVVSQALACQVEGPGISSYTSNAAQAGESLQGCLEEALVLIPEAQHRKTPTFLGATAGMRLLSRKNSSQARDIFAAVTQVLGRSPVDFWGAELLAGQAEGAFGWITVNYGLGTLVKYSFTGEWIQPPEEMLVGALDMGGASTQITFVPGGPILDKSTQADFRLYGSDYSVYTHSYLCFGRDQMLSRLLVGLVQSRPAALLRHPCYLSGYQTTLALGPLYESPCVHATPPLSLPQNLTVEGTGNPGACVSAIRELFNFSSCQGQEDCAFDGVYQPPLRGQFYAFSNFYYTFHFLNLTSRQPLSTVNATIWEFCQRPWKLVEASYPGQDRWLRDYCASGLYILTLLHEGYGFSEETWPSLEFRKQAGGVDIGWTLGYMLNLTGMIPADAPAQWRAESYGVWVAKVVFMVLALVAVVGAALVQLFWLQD
The data set is described as follows: Inhibition of human NTPDase 8 expressed in […] cells using ATP as substrate at 50 uM incubated for 5 mins followed by substrate addition and measured after 30 mins by capillary electrophoresis method. Type of data set: cell-based.

The source made the active and inactive calls. The calls are words filed in the database; no cut-off is given here.

In general, Ki refers to a dissociation constant, usually derived from enzyme kinetics or from competition with a known ligand. In general, half-life refers to the time in which the quantity being followed falls by half.

T1 sequence (P21589 whole entry, the tested form may be a part): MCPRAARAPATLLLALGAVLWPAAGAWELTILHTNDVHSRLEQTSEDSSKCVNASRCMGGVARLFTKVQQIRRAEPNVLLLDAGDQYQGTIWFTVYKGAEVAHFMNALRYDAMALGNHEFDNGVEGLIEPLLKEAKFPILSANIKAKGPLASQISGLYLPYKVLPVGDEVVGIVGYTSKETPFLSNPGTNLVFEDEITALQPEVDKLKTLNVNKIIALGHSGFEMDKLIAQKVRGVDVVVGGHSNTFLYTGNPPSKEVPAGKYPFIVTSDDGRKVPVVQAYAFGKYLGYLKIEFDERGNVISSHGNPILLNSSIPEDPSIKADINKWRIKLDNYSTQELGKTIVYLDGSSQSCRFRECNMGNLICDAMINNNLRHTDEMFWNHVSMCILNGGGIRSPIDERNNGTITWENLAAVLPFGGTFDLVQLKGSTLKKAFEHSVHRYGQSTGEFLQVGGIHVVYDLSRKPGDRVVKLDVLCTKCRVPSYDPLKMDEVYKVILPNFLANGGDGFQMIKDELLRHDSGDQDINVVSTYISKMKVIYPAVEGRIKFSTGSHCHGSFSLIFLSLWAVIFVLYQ
Sequence of P2Y purinoceptor 12 (Homo sapiens) (Q9H244 whole entry): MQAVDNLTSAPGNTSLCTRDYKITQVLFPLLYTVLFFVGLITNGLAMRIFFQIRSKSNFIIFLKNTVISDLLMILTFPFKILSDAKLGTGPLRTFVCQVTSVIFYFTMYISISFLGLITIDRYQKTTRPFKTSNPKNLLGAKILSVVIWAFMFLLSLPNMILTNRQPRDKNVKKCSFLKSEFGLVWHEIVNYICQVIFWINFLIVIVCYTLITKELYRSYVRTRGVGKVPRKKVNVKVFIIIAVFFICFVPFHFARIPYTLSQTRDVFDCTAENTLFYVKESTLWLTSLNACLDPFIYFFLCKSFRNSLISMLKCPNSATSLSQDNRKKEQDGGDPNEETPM

With `O=C(NCCOCCOCCNC(=O)c1ccc2c(c1)C1(OC2=O)c2ccc(O)cc2Oc2cc(O)ccc21)c1ccc(CNc2ncnc3c2ncn3[C@@H]2O[C@H](COP(=O)(O)CP(=O)(O)O)[C@@H](O)[C@H]2O)cc1`, at 5'-nucleotidase [1], the Ki was determined as 12.6 nM. The inhibition entry (in data set [2]; at 5'-nucleotidase [3]) was “Active” in each case. The Activity result with MDA-MB-231, in the data set with Retina and in the data set with A549 was “Non-Toxic” in each case.
Turning to `O=C(NCCCCCCNC(=O)c1ccc2c(c1)C1(OC2=O)c2ccc(O)cc2Oc2cc(O)ccc21)c1ccc(CNc2ncnc3c2ncn3[C@@H]2O[C@H](COP(=O)(O)CP(=O)(O)O)[C@@H](O)[C@H]2O)cc1`, the Ki at 5'-nucleotidase [1] is 2.98 nM; on 5'-nucleotidase [7], 4.59 nM; at 5'-nucleotidase [12], 26 nM. The inhibition result in [4], in [5], in data set [11] and in data set [13] was “inactive” throughout. Moreover, the inhibition result (in data set [2]; on 5'-nucleotidase [3]) was “Active” each time. Also, in data set [6], the outcome was inactive. In addition, the half-life in data set [8] worked out at 1.93 h. The Ratio Ki in data set [9] was found to be 8. In addition, the Activity entry in the data set on MDA-MB-231, in the data set with Retina and in the data set on A549 was “Non-Toxic” in each case. The microsomal CLint in data set [10] was 12 µL/min/mg.
